We go through eight compounds from ChEMBL document CHEMBL1759952, “Synthesis and anticancer activities of some novel 2-(benzo[d]thiazol-2-yl)-8-substituted-2H-pyrazolo[4,3-c]quinolin-3(5H)-ones” (Eur J Med Chem, 2011).

One data set concerns HL-60. Briefly: Cytotoxicity against human HL60 cells for 72 hrs by MTT assay. It counts as functional, cell-based. The settings on record: HL-60, 72 h. In a few lines:
(§1)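 Cells kept in RPMI 1640 with 10% fetal bovine serum, 2 mM glutamine, 100 U/mL penicillin and streptomycin, at 37 °C under 5% CO₂. Compounds were dissolved in DMSO and diluted with water to 1 mg/mL, then incubated with cells for 72 h. Growth was read by MTT, with doxorubicin as positive control. IC₅₀ is the concentration giving 50% growth inhibition, in triplicate.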

For the next data set, the system named is MDA-MB-435. Nature of the data set: Cytotoxicity against human MDA-MB-435 cells for 72 hrs by MTT assay. Format: functional, cell-based. The settings on record: MDA-MB-435, 72 h. In a few lines: as §1
Another data set concerns HCT-8. Nature of the data set: Cytotoxicity against human HCT8 cells for 72 hrs by MTT assay. Format: functional, cell-based. The settings on record: HCT-8, 72 h. The essentials:
as §1

The subject of the next data set is SF-295. Nature of the data set: Cytotoxicity against human SF295 cells for 72 hrs by MTT assay. The settings on record: SF-295, 72 h. Format: functional, cell-based. The essentials:
as §1

A short description of data set [1]: Toxicity against mouse erythrocytes assessed as hemolysis after 30 mins by spectrometric analysis. It counts as cell-based, Erythrocyte. In a few lines:
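Used a 2% mouse erythrocyte suspension in 0.85% NaCl with 10 mM CaCl₂. Compounds (DMSO stock diluted in water) were tested across a graded range, 30 min at room temperature, then centrifuged. Released hemoglobin in the supernatant was read at 540 nm. DMSO was the negative control and 1% Triton X-100 the positive control. EC₅₀ = effective concentration.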

The structures appear in SMILES notation. ≈ marks a conversion by molar mass, not a printed value.

`O=c1c2c[nH]c3ccc(F)cc3c-2nn1-c1nc2ccccc2s1`: the IC50 in the data set on HL-60, with MDA-MB-435, in the data set with HCT-8 and in the data set with SF-295 was above 5 µg/mL in each case. For the same compound, the EC50 at 30 min in data set [1] is above 250 µg/mL.
As for `Cc1ccc2[nH]cc3c(=O)n(-c4nc5ccccc5s4)nc-3c2c1`, the IC50 with HL-60 was above 5 µg/mL; in the data set on MDA-MB-435, 2.3 µg/mL (≈ 6.92 µM); with HCT-8 it was 4.1 µg/mL (≈ 12.3 µM); in the data set on SF-295, 4.5 µg/mL (≈ 13.5 µM). Moreover, in data set [1], the EC50 at 30 min was above 250 µg/mL.
Regarding `O=c1c2c[nH]c3ccc(Br)cc3c-2nn1-c1nc2ccccc2s1`, the IC50 was 3 µg/mL (≈ 7.55 µM) in the data set on HL-60, 1.6 µg/mL (≈ 4.03 µM) in the data set on MDA-MB-435, above 5 µg/mL in the data set with HCT-8 and 4.1 µg/mL (≈ 10.3 µM) in the data set with SF-295. Moreover, the EC50 at 30 min in data set [1] is above 250 µg/mL.
`COc1ccc2[nH]cc3c(=O)n(-c4nc5ccccc5s4)nc-3c2c1`: the IC50 in the data set on HL-60, in the data set with MDA-MB-435, in the data set with HCT-8 and with SF-295 was above 5 µg/mL throughout. In data set [1], the concentration giving a half-maximal response (EC50) at 30 min is above 250 µg/mL.
Consider `O=c1c2c[nH]c3ccc(Cl)cc3c-2nn1-c1nc2ccccc2s1`, for which the IC50 in the data set with HL-60, in the data set with MDA-MB-435, in the data set with HCT-8 and in the data set with SF-295 was above 5 µg/mL throughout. The concentration for a half-maximal effect (EC50) at 30 min in data set [1] is above 250 µg/mL.
With `O=c1c2c[nH]c3ccccc3c-2nn1-c1nc2ccccc2s1`, the IC50 in the data set with HL-60, in the data set with MDA-MB-435, in the data set with HCT-8 and in the data set with SF-295 was above 5 µg/mL throughout. Further, the EC50 at 30 min in data set [1] is above 250 µg/mL.
On to `O=c1c2c[nH]c3ccc([N+](=O)[O-])cc3c-2nn1-c1nc2ccccc2s1`, for which the IC50 in the data set on HL-60, in the data set with MDA-MB-435, in the data set with HCT-8 and in the data set on SF-295 was above 5 µg/mL in each case. Further, the EC50 at 30 min in data set [1] is above 250 µg/mL.
Consider `COc1cccc2c1C(=O)c1c(O)c3c(c(O)c1C2=O)C[C@@](O)(C(=O)CO)C[C@@H]3O[C@H]1C[C@H](N)[C@H](O)[C@H](C)O1` [DOXORUBICIN], for which the IC50 in the data set on HL-60 turned out to be 0.03 µg/mL (≈ 0.0552 µM); in the data set on MDA-MB-435, 0.69 µg/mL (≈ 1.27 µM); with HCT-8, 0.06 µg/mL (≈ 0.11 µM).
